Activity calls are given as the source filed them. The calls are words filed in the database; no cut-off is given here.
How the values were obtained:
Thymidylate kinase [1] = biological target: T1, Thymidylate kinase (Mycobacterium tuberculosis, UniProt P9WKE1); experiment: Inhibition of Mycobacterium tuberculosis recombinant TMPK
T1 sequence (P9WKE1 whole entry): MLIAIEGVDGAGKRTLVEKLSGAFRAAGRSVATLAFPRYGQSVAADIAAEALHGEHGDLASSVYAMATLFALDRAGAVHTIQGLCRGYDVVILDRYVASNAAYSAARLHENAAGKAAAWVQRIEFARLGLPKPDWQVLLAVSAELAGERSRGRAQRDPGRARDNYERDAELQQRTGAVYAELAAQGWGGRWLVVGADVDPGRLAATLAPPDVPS

[2] = biological target: T2, Thymidylate kinase (Homo sapiens) (UniProt P23919); experiment: Inhibition of human TMPK upto 2 mM
T2 sequence (whole entry): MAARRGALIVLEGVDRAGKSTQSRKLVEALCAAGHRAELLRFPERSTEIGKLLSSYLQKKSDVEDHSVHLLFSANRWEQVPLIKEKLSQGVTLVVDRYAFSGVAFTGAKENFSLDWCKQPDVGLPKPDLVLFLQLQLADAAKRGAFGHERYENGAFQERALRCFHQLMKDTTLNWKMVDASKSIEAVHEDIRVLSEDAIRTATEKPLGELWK

Vero [3] = experiment: Cytotoxicity against african green monkey Vero cells by MTT assay at 100 ug/ml after 72 hrs; assay type: cell-based; conditions: chlorocebus sabaeus
How it was run: (§1)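 Vero cells in DMEM with 10% fetal calf serum plus penicillin/streptomycin; seeded 6 × 10^3 cells/mL, exposed to compounds (range 5–400 µg/mL) 72 h at 37 °C, 5% CO2; MTT 7.5 mg/mL added 4 h, formazan dissolved in 10% SDS/0.01 M HCl, OD 550/570 nm; duplicate, untreated cells as control.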

[4] = biological target: T3, Thymidylate kinase (Mycobacterium tuberculosis) (UniProt P9WKE1); experiment: Inhibition of Mycobacterium tuberculosis recombinant TMPK upto 0.2 mM
T3 sequence (whole entry): T1 sequence (P9WKE1 whole entry)

Vero [5] = experiment: Cytotoxicity against african green monkey Vero cells by MTT assay at 400 ug/ml after 72 hrs; assay type: cell-based; conditions: chlorocebus sabaeus; how it was run: as §1
Thymidylate kinase [6] = biological target: T4, Thymidylate kinase (Homo sapiens, UniProt P23919); experiment: Inhibition of human TMPK
T4 sequence (P23919 whole entry): T2 sequence (whole entry)

[7] = Selectivity index, ratio of Ki for human TMPK to Ki for Mycobacterium tuberculosis recombinant TMPK
How it was run: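 Selectivity index computed as Ki human TMPK divided by Ki M. tuberculosis TMPK, each Ki from recombinant enzyme assays with ATP and dTMP, mean of three assays.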

[8] = biological target: T3, Thymidylate kinase (Mycobacterium tuberculosis); experiment: Inhibition of Mycobacterium tuberculosis recombinant TMPK upto 2 mM

Row | SMILES | Ki (Thymidylate kinase [1]) | Activity (Vero [5]) | also measured
1 | NC(=O)CCCc1ccc(Cn2cc(Cl)c(=O)[nH]c2=O)cc1 | 39 µM |  | Activity [2]: inactive; Activity (Vero [3]): 10%
2 | CCCCCCc1ccc(Cn2cc(Cl)c(=O)[nH]c2=O)cc1 |  | Non-toxic | Activity [4]: inactive
3 | Cc1cn(Cc2ccc(Br)cc2)c(=O)[nH]c1=O |  | Non-toxic | 
4 | Cc1cn(Cc2ccc(CCCCCC(N)=O)cc2)c(=O)[nH]c1=O | 26.5 µM | Non-toxic | 
5 | O=c1[nH]c(=O)n([C@H]2C[C@H](O)[C@@H](CO)O2)cc1Cl [CHLORODEOXYURIDINE] | 10 µM |  | 
6 | COC(=O)CCCc1ccc(Cn2cc(Br)c(=O)[nH]c2=O)cc1 | 52 µM | Non-toxic | 
7 | NC(=O)CCCc1ccc(Cn2cc(Br)c(=O)[nH]c2=O)cc1 | 39 µM | Non-toxic | Activity [2]: inactive
8 | CCCCc1ccc(Cn2cc(Br)c(=O)[nH]c2=O)cc1 |  | Non-toxic | Activity [4]: inactive
9 | Cc1cn(Cc2ccc(CCCC(N)=O)cc2)c(=O)[nH]c1=O | 112 µM | Non-toxic | 
10 | Cc1cn(Cc2ccc(C#CCCO)cc2)c(=O)[nH]c1=O | 70 µM | Non-toxic | 
11 | Cc1cn([C@@H]2O[C@H](CO)[C@@H](O)[C@H]2O)c(=O)n(Cc2ccccc2)c1=O | 75 µM |  | 
12 | Cc1cn(Cc2ccc(/C=C/C(N)=O)cc2)c(=O)[nH]c1=O | 195 µM | Non-toxic | 
13 | O=C(O)CCCc1ccc(Cn2cc(Br)c(=O)[nH]c2=O)cc1 | 10 µM |  | Ki (Thymidylate kinase [6]): 293 µM; Ratio Ki [7]: 29; Activity (Vero [3]): 14%
14 | Cc1cn(Cc2ccc(CCCCC(=O)O)cc2)c(=O)[nH]c1=O | 58 µM | Non-toxic | 
15 | CCCCCCc1ccc(Cn2cc(Br)c(=O)[nH]c2=O)cc1 |  | Non-toxic | Activity [4]: inactive
16 | NC(=O)CCCCCc1ccc(Cn2cc(Br)c(=O)[nH]c2=O)cc1 | 19.5 µM | Non-toxic | 
17 | COC(=O)CCCc1ccc(Cn2cc(Cl)c(=O)[nH]c2=O)cc1 | 59 µM | Non-toxic | 
18 | O=C(O)CCCc1ccc(Cn2ccc(=O)[nH]c2=O)cc1 | 202 µM | Non-toxic | 
19 | Cc1cn(Cc2ccc(CCCCC(N)=O)cc2)c(=O)[nH]c1=O | 55 µM | Non-toxic | 

Row | SMILES | Ki (Thymidylate kinase [1]) | Activity (Vero [5]) | also measured
20 | Cc1cn([C@H]2C[C@H](O)[C@@H](CO)O2)c(=O)[nH]c1=O [DOXRIBTIMINE] |  | Non-toxic | 
21 | CCCCc1ccc(Cn2cc(Cl)c(=O)[nH]c2=O)cc1 |  | Non-toxic | Activity [4]: inactive
22 | O=C(O)CCCCc1ccc(Cn2cc(Br)c(=O)[nH]c2=O)cc1 | 38 µM | Non-toxic | 
23 | Cc1cn(Cc2ccc(/C=C/CC(=O)O)cc2)c(=O)[nH]c1=O | 39 µM | Non-toxic | 
24 | O=C(O)CCCCc1ccc(Cn2cc(Cl)c(=O)[nH]c2=O)cc1 | 16 µM | Non-toxic | Ki (Thymidylate kinase [6]): 122 µM; Ratio Ki [7]: 7.6
25 | O=C(O)CCCCCc1ccc(Cn2cc(Cl)c(=O)[nH]c2=O)cc1 | 23 µM | Non-toxic | 
26 | O=C(O)CCCCCc1ccc(Cn2cc(Br)c(=O)[nH]c2=O)cc1 | 34 µM | Non-toxic | Ki (Thymidylate kinase [6]): 92 µM; Ratio Ki [7]: 3
27 | O=c1[nH]c(=O)n([C@H]2C[C@H](O)[C@@H](CO)O2)cc1Br [BROXURIDINE] | 5 µM | Non-toxic | Ki (Thymidylate kinase [6]): 214 µM; Ratio Ki [7]: 43
28 | NC(=O)CCCc1ccc(Cn2ccc(=O)[nH]c2=O)cc1 |  | Non-toxic | Activity [8]: inactive
29 | Cc1cn(Cc2ccc(CCC(N)=O)cc2)c(=O)[nH]c1=O | 89 µM | Non-toxic | 
30 | O=C(O)CCCc1ccc(Cn2cc(Cl)c(=O)[nH]c2=O)cc1 |  | Non-toxic | Ki (Thymidylate kinase [6]): 790 µM; Ratio Ki [7]: 120
31 | Cc1cn(Cc2ccc(C#CCCCC(=O)O)cc2)c(=O)[nH]c1=O | 96 µM | Non-toxic | 
32 | Cc1cn(Cc2ccc(CCCC(=O)O)cc2)c(=O)[nH]c1=O | 13 µM |  | Ki (Thymidylate kinase [6]): 252 µM; Ratio Ki [7]: 19
33 | Cc1cn(Cc2ccc(/C=C/C(=O)O)cc2)c(=O)[nH]c1=O |  | Non-toxic | Activity [8]: inactive
34 | NC(=O)CCCCc1ccc(Cn2cc(Br)c(=O)[nH]c2=O)cc1 | 35 µM | Non-toxic | 
35 | Cc1cn(Cc2ccc(CCC(=O)O)cc2)c(=O)[nH]c1=O | 55 µM | Non-toxic | 
36 | Cc1cn(Cc2ccc(CCCCO)cc2)c(=O)[nH]c1=O | 51 µM | Non-toxic | 
37 | Cc1cn(Cc2ccc(CCCCCC(=O)O)cc2)c(=O)[nH]c1=O | 47 µM | Non-toxic | 
38 | NC(=O)CCCCCc1ccc(Cn2cc(Cl)c(=O)[nH]c2=O)cc1 | 26 µM | Non-toxic | 

Reference: ChEMBL document CHEMBL1150358, “Substituted benzyl-pyrimidines targeting thymidine monophosphate kinase of Mycobacterium tuberculosis: synthesis and in vitro anti-mycobacterial activity” (Bioorg Med Chem, 2008)
